{"source": "ChEMBL document CHEMBL3612041", "about": "“Combating highly resistant emerging pathogen Mycobacterium abscessus and Mycobacterium tuberculosis with novel salicylanilide esters and carbamates” (Eur J Med Chem, 2015)", "key": {"[1]": {"assay": "Solubility of the compound in RPMI-1640/Sula media by spectrophotometric analysis", "type": "physicochemical", "how_it_was_run": "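Solubility measured under assay conditions in RPMI and Sula media with 1 v/v% DMSO. Undissolved compound removed on a PVDF filter. 120 µL filtrate mixed with 80 µL acetonitrile, and concentration measured spectrophotometrically.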"}, "[2]": {"tested_on": "Mycobacteroides abscessus", "assay": "Antimycobacterial activity against Mycobacterium abscessus ATCC 19977 after 7 days by serial dilution method", "type": "functional", "how_it_was_run": "(§1)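 Serial dilution in in-house Sula semisynthetic medium, pH 6.5. Compounds added as DMSO solutions at 10 doses, final 0.05–100 µg/mL. Incubation at 37 °C, 7 days for M. abscessus and 28 days for M. tuberculosis strains. MIC taken as the lowest concentration giving visible growth inhibition, confirmed by CFU on drug-free Löwenstein-Jensen medium after further equal incubation. Repeated at least twice.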"}, "[3]": {"tested_on": "Mycobacterium tuberculosis", "assay": "Antimycobacterial activity against Mycobacterium tuberculosis H37Rv ATCC 27294 after 28 days by serial dilution method", "type": "functional", "how_it_was_run": "as §1"}, "MONO-MAC-6": {"tested_on": "MONO-MAC-6", "assay": "Cytostatic activity against human MONO-MAC-6 cells assessed as cell viability after 16 hrs by MTT assay", "type": "cell-based", "settings": "MONO-MAC-6, 16 h", "how_it_was_run": "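MonoMac6 cells kept in RPMI-1640 with 10% FCS, 2 mM L-glutamine and gentamycin at 37 °C, 5% CO2. Cells plated 10⁵ per well and treated after 24 h for 16 h in serum-free RPMI (1.0 v/v% DMSO), 5×10⁻² to 10² µM. MTT at 367 µg/mL final for 3.5 h, crystals dissolved in DMSO, OD540 minus OD620. Cytotoxicity % versus untreated control fitted sigmoidally for IC50. Two independent experiments, 4–8 parallels.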"}, "[4]": {"assay": "Selectivity index, ratio of IC50 for human MONO-MAC-6 cells to MIC for Mycobacterium abscessus ATCC 19977", "type": "toxicity", "settings": "read-out: Selectivity Index"}, "[5]": {"assay": "Selectivity index, ratio of IC50 for human MONO-MAC-6 cells to MIC for Mycobacterium tuberculosis H37Rv ATCC 27294", "type": "toxicity", "settings": "read-out: Selectivity Index"}, "[6]": {"assay": "Drug level in serum-free RPMI-1640 medium treated with [4-bromo-2-[[4-(trifluoromethyl)phenyl]carbamoyl]phenyl] 5-chloropyrazine-2-carboxylate at 0.75 mg/ml after 29 hrs by ESI-MS spectra analysis", "type": "physicochemical"}, "[7]": {"assay": "Drug level in serum-free RPMI-1640 medium treated with [4-bromo-2-[[4-(trifluoromethyl)phenyl]carbamoyl]phenyl] N-(3-chloropropyl)carbamate at 0.75 mg/ml after 6 hrs by RP-HPLC analysis", "type": "physicochemical"}}}
{"smiles": "O=C(Nc1ccc(C(F)(F)F)cc1)c1cc(Br)ccc1O", "values": [{"measurement": "solubility", "setting": "[1]", "result": "< 100", "unit": "µM"}, {"measurement": "Activity", "setting": "[2]", "result": 0, "unit": "CFU"}, {"measurement": "MIC", "setting": "[2]; Mycobacteroides abscessus, ATCC 19977, 168 h", "result": 13.9, "unit": "µM"}, {"measurement": "Activity", "setting": "[3]", "result": 2, "unit": "CFU"}, {"measurement": "MIC", "setting": "[3]; Mycobacterium tuberculosis, H37Rv ATCC 27294, 672 h", "result": 1.4, "unit": "µM"}, {"measurement": "IC50", "setting": "MONO-MAC-6", "result": 7.6, "unit": "µM"}, {"measurement": "selectivity ratio", "setting": "[4]", "result": 0.5}, {"measurement": "selectivity ratio", "setting": "[5]", "result": 5.4}, {"measurement": "Drug metabolism", "setting": "[6]", "result": "metabolite_detected"}, {"measurement": "Drug metabolism", "setting": "[7]", "result": "metabolite_detected"}]}
